The text below walks through data of ChEMBL document CHEMBL1129074, “Inhibitors of human immunodeficiency virus type 1 derived from gp41 transmembrane protein: structure--activity studies” (J Med Chem, 1996).

For assay [1], the system named is MT4. In words: (§1) Inhibitory potency of gp41 fragment against HIV-1 induced cytopathic effect in MT-4 cell assay at 20 uM. The class given is functional. The following applies: Homo sapiens. The procedure, abridged:
(§2)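 MT4 cells (exponential growth) at 5×10^5 cells/mL infected with HIV-1 IIIB (100× TCID50) for 1 h at 37 °C, diluted 6-fold, added to serially diluted peptide in RPMI 1640/FCS medium; mock-infected controls. After 5 days at 37 °C, 5% CO2, cells lysed with Nonidet-40 and DNA content read by propidium iodide. Inhibition = restoration of infected-cell growth relative to uninfected controls; cytotoxicity measured in parallel.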

Assay [2] concerns MT4. In words: Inhibitory potency of gp41 fragment against HIV-1 induced cytopathic effect in MT-4 cell assay at 6.4 uM. In kind it is functional. The following applies: Homo sapiens.
The test system of assay [3] is MT4. Described as §1. The following applies: Homo sapiens, MT4. In kind it is functional, Homo sapiens. Put shortly:
as §2

Assay [4] deals with MT4. In words: Inhibitory potency of gp41 fragment against HIV-1 induced cytopathic effect in MT-4 cell assay at 8 uM. The class given is functional. The note with it: Homo sapiens.
Assay [5] relates to MT4. In words: Inhibitory potency of gp41 fragment against HIV-1 induced cytopathic effect in MT-4 cell assay at 5 uM. The class given is functional. The following applies: Homo sapiens.
Assay [6] deals with MT4. In words: Inhibitory potency of gp41 fragment against HIV-1 induced cytopathic effect in MT-4 cell assay at 16 uM. The following applies: Homo sapiens. The class given is functional.
For assay [7], the system named is MT4. In words: Inhibitory potency of gp41 fragment against HIV-1 induced cytopathic effect in MT-4 cell assay. In kind it is functional, cell-based. The note with it: Homo sapiens.
Assay [8] concerns MT4. In words: Inhibitory potency of gp41 fragment against HIV-1 induced cytopathic effect in MT-4 cell assay at 80 uM. The class given is functional. The following applies: Homo sapiens.

The structures appear in SMILES notation. Peptide text beside a SMILES is read from it.

Consider `CC[C@H](C)[C@H](NC(=O)CNC(=O)[C@H](Cc1c[nH]c2ccccc12)NC(=O)[C@@H](NC(=O)[C@@H](NC(=O)[C@H](CC(C)C)NC(=O)[C@H](CCC(N)=O)NC(=O)[C@H](CC(C)C)NC(=O)[C@H](CC(C)C)NC(=O)CNC(=O)CNC(=O)[C@H](CS)NC(C)=O)[C@@H](C)O)C(C)C)C(=O)N[C@@H](CCCCN)C(=O)N[C@@H](CCC(N)=O)C(=O)N[C@@H](CC(C)C)C(=O)N[C@@H](CCC(N)=O)C(=O)N[C@@H](C)C(=O)N[C@@H](CCCN=C(N)N)C(=O)N[C@H](C(=O)N[C@@H](CC(C)C)C(=O)O)[C@@H](C)CC` (Ac-CGGLLQLTVWGIKQLQARIL-OH), for which 20 µM produced 30% inhibition with MT4 [1]. Still for that read-out and setting: with `CC[C@H](C)[C@H](NC(=O)CNC(=O)[C@H](Cc1c[nH]c2ccccc12)NC(=O)[C@@H](NC(=O)[C@@H](NC(=O)[C@H](CC(C)C)NC(=O)[C@H](CCC(N)=O)NC(=O)[C@H](CC(C)C)NC(=O)[C@H](CC(C)C)NC(=O)[C@H](Cc1c[nH]cn1)NC(=O)[C@H](CCC(N)=O)NC(=O)[C@H](CCC(N)=O)NC(=O)[C@H](C)NC(=O)[C@H](CCC(=O)O)NC(=O)[C@@H](NC(=O)[C@H](C)NC(=O)[C@H](CCCN=C(N)N)NC(=O)[C@H](CC(C)C)NC(=O)[C@H](CC(C)C)NC(=O)[C@H](CC(N)=O)NC(=O)[C@H](CC(N)=O)NC(C)=O)[C@@H](C)CC)[C@@H](C)O)C(C)C)C(=O)N[C@@H](C)C(=O)N[C@@H](C)C(=O)N[C@@H](CC(C)C)C(=O)N[C@@H](CCC(N)=O)C(=O)N[C@@H](C)C(=O)N[C@@H](CCCN=C(N)N)C(=O)N[C@H](C(=O)N[C@@H](C)C(=O)N[C@@H](C)C(=O)N[C@H](C(=O)N[C@@H](CCC(=O)O)C(=O)N[C@@H](C)C(=O)N[C@@H](Cc1ccc(O)cc1)C(=O)N[C@@H](CC(C)C)C(=O)N[C@@H](C)C(=O)N[C@@H](C)C(=O)N[C@@H](CCC(N)=O)C(=O)O)C(C)C)[C@@H](C)CC` (Ac-NNLLRAIEAQQHLLQLTVWGIAALQARIAAVEAYLAAQ-OH) the figure was 22%.

`CCCCCCCCCCCCC(N)C(=O)N[C@@H](CC(C)C)C(=O)N[C@@H](CCC(N)=O)C(=O)N[C@@H](CC(C)C)C(=O)N[C@H](C(=O)N[C@H](C(=O)N[C@@H](Cc1c[nH]c2ccccc12)C(=O)NCC(=O)N[C@H](C(=O)N[C@@H](CCCCN)C(=O)N[C@@H](CCC(N)=O)C(=O)N[C@@H](CC(C)C)C(=O)N[C@@H](CCC(N)=O)C(=O)N[C@@H](C)C(=O)N[C@@H](CCCN=C(N)N)C(=O)N[C@H](C(=O)O)[C@@H](C)CC)[C@@H](C)CC)C(C)C)[C@@H](C)O` (some centres undefined) (HELM PEPTIDE1{[CCCCCCCCCCCCC(N)C(=O)[*:2]].L.Q.L.T.V.W.G.I.K.Q.L.Q.A.R.I}$$$$V2.0) yielded an inhibition at 6.4 µM in the assay with MT4 [2] of 37%. In the assay with MT4 [3], `CCCCCCCCCCCCC(N)C(=O)N[C@@H](CCC(N)=O)C(=O)N[C@@H](Cc1c[nH]cn1)C(=O)N[C@@H](CC(C)C)C(=O)N[C@@H](CC(C)C)C(=O)N[C@@H](CCC(N)=O)C(=O)N[C@@H](CC(C)C)C(=O)N[C@H](C(=O)N[C@H](C(=O)N[C@@H](Cc1c[nH]c2ccccc12)C(=O)NCC(=O)N[C@H](C(=O)N[C@@H](CCCCN)C(=O)N[C@@H](CCC(N)=O)C(=O)N[C@@H](CC(C)C)C(=O)N[C@@H](CCC(N)=O)C(=O)N[C@@H](C)C(=O)N[C@@H](CCCN=C(N)N)C(=O)N[C@H](C(=O)N[C@@H](CC(C)C)C(=O)N[C@@H](C)C(=O)N[C@H](C(=O)N[C@@H](CCC(=O)O)C(=O)N[C@@H](CCCN=C(N)N)C(=O)N[C@@H](Cc1ccc(O)cc1)C(=O)N[C@@H](CC(C)C)C(=O)N[C@@H](CCCCN)C(=O)N[C@@H](CC(=O)O)C(=O)N[C@@H](CCC(N)=O)C(=O)O)C(C)C)[C@@H](C)CC)[C@@H](C)CC)C(C)C)[C@@H](C)O` (some centres undefined) (HELM PEPTIDE1{[CCCCCCCCCCCCC(N)C(=O)[*:2]].Q.H.L.L.Q.L.T.V.W.G.I.K.Q.L.Q.A.R.I.L.A.V.E.R.Y.L.K.D.Q}$$$$V2.0) yielded an inhibition at 20 µM of 0%. The inhibition at 8 µM in the assay with MT4 [4] is 15%. Further, in the assay on MT4 [5], the inhibition at 5 µM was 10%. In the assay with MT4 [6], `CCCCCCCCCCCCC(N)C(=O)N[C@@H](CCC(N)=O)C(=O)N[C@@H](CC(C)C)C(=O)N[C@H](C(=O)N[C@H](C(=O)N[C@@H](Cc1c[nH]c2ccccc12)C(=O)NCC(=O)N[C@H](C(=O)N[C@@H](CCCCN)C(=O)N[C@@H](CCC(N)=O)C(=O)N[C@@H](CC(C)C)C(=O)N[C@@H](CCC(N)=O)C(=O)N[C@@H](C)C(=O)N[C@@H](CCCN=C(N)N)C(=O)N[C@H](C(=O)O)[C@@H](C)CC)[C@@H](C)CC)C(C)C)[C@@H](C)O` (some centres undefined) (HELM PEPTIDE1{[CCCCCCCCCCCCC(N)C(=O)[*:2]].Q.L.T.V.W.G.I.K.Q.L.Q.A.R.I}$$$$V2.0) yielded an inhibition at 16 µM of 32%. For the same compound, 8.9 µM corresponded to half-maximal inhibition in the assay on MT4 [7] (IC50). In the case of `CC[C@H](C)[C@H](NC(=O)[C@H](CCCN=C(N)N)NC(=O)[C@H](C)NC(=O)[C@H](CCC(N)=O)NC(=O)[C@H](CC(C)C)NC(=O)[C@H](CCC(N)=O)NC(=O)CCCCCNC(=O)CCCCCNC(=O)[C@@H](NC(=O)[C@@H](NC(=O)[C@H](CC(C)C)NC(=O)[C@H](CCC(N)=O)NC(=O)[C@H](CC(C)C)NC(=O)[C@H](CC(C)C)NC(=O)[C@H](Cc1c[nH]cn1)NC(=O)[C@H](CCC(N)=O)NC(C)=O)[C@@H](C)O)C(C)C)C(=O)N[C@@H](CC(C)C)C(=O)N[C@@H](C)C(=O)N[C@H](C(=O)N[C@@H](CCC(=O)O)C(=O)O)C(C)C` (HELM PEPTIDE1{[ac].Q.H.L.L.Q.L.T.V.[O=C(CCCCCN[*:1])[*:2]].[O=C(CCCCCN[*:1])[*:2]].Q.L.Q.A.R.I.L.A.V.E}$$$$V2.0), the inhibition at 80 µM with MT4 [8] worked out at 27%.
